This is an account of results in ChEMBL document CHEMBL1139516, “Optimization of amide-based inhibitors of soluble epoxide hydrolase with improved water solubility” (J Med Chem, 2005).

Data set [1] addresses T1, Bifunctional epoxide hydrolase 2 (Homo sapiens, UniProt P34913).
T1 sequence (P34913 whole entry): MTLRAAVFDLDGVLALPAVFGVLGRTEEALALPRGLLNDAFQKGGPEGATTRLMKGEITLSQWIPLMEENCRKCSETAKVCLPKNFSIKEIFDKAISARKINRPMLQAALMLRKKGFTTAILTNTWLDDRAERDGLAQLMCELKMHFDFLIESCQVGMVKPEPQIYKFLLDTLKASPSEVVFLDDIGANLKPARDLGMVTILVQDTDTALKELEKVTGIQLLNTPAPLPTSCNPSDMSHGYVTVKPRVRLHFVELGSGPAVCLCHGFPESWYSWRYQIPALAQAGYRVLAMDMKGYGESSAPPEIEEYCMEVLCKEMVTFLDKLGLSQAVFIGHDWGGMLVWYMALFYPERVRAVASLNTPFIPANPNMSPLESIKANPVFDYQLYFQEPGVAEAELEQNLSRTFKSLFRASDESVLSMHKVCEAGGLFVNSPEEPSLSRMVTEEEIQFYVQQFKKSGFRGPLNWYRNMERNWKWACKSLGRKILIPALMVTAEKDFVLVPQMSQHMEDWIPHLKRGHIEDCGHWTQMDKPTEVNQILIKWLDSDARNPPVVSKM
The data set can be described thus: Inhibitory concentration against human soluble epoxide hydrolase (sEH) at 0.24 uM.

Data set [2] concerns the target T2, Bifunctional epoxide hydrolase 2 (Mus musculus, UniProt P34914).
T2 sequence (P34914 whole entry): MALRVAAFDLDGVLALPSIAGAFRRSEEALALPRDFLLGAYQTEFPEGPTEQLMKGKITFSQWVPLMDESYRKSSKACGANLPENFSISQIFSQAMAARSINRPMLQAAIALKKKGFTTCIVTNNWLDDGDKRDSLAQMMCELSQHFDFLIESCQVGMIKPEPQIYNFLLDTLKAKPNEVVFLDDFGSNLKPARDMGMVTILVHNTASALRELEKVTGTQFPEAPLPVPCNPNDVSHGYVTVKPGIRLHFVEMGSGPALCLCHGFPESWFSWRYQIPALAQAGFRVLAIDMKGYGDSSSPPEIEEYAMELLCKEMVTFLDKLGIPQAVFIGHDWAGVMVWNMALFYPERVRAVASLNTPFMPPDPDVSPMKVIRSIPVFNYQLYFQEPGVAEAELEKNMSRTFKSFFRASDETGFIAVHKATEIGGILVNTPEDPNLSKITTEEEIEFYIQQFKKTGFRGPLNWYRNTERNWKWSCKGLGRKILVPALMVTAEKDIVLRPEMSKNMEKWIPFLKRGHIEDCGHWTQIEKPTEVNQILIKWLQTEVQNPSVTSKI
The data set can be described thus: Inhibitory concentration against mouse soluble epoxide hydrolase (sEH) at 0.12 uM. A digest of the protocol: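 Recombinant murine enzyme, baculovirus-expressed, affinity-purified (≥97% pure). 0.12 μM enzyme preincubated with inhibitor 5 min at 30 °C in 0.1 M sodium phosphate pH 7.4 with 0.1 mg/mL BSA. Racemic 4-nitrophenyl-trans-2,3-epoxy-3-phenylpropyl carbonate added at 40 μM. 4-Nitrophenolate formation read at 405 nm over 1 min, 30 °C. Run in triplicate. IC50 regressed from ≥5 points, at least two on each side in the linear region.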

Data set [3] in a line: Partition coefficient (logP). The data set is classed as physicochemical. The note with it: octanol/water. An outline of the steps:
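Calculated, not measured: Crippen's method estimate.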

The nature of data set [4]: Solubility in sodium phosphate buffer 0.1M, pH 7.4 at 25 +/-1.5 degree C. The note with it: read-out: S. Format: physicochemical. An outline of the steps:
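Excess solid added to 0.1 M sodium phosphate pH 7.4 at 25 ± 1.5 °C. Suspension equilibrated by 1 h sonication, then 24 h shaking. Centrifuged 5 min at 200g. Absolute amount of dissolved compound then calculated.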

≈ marks a conversion by molar mass, not a printed value. Where only a bound is given, the exact number is not on record here.

As to `O=C(CC1CCCCC1)Nc1ccccc1CO`, the IC50 in data set [1] and in data set [2] was over 100 µM throughout.
Take `O=C(Nc1ccccc1CO)NC1CCCCC1`: the IC50 in data set [1] and in data set [2] was over 100 µM in each case.
As to `CCCCCOC(=O)CCCOC(=O)Oc1cccc(Cl)c1`, the half-inhibitory concentration (IC50) in data set [1] and in data set [2] was over 100 µM in each case.
`CCCCCOC(=O)CCCNC(=O)C12CC3CC(CC(C3)C1)C2`: the IC50 is 9.4 µM in data set [1] and 2.8 µM in data set [2].
In the case of `CCCCCCCCCCCC(=O)NC12CC3CC(CC(C3)C1)C2`, the logP in data set [3] (read-out: logP) was 5.52. The solubility in data set [4] came out at 0.42 µg/mL (≈ 1.26 µM).
`COc1ccc(NC(=O)CC2CCCCC2)cc1`: in data set [1], inhibition was half-maximal at 6.2 µM (IC50).
On to `CCCCCCCCCCNC(=O)CC12CC3CC(CC(C3)C1)C2`, for which the logP in data set [3] (read-out: logP) was 5.64. Also, in data set [4], the solubility worked out at 0.32 µg/mL (≈ 0.959 µM).
Regarding `CCCCCOC(=O)CCCOC(=O)Cc1cccc(Cl)c1`, the IC50 in data set [1] and in data set [2] was over 100 µM throughout.
On to `CCCCCOC(=O)CCCOC(=O)Nc1cccc(Cl)c1`, for which the IC50 in data set [1] amounted to 25.2 µM; in data set [2], 17.4 µM.
Consider `CCCCCOC(=O)CCCCC(=O)NC12CC3CC(CC(C3)C1)C2`, for which, in data set [3] (read-out: logP), the logP was 3.53. In addition, in data set [4], the solubility was found to be 15.1 µg/mL (≈ 43.2 µM).
Take `CCCCCCC(O)CCCNC(=O)NC12CC3CC(CC(C3)C1)C2` (configuration not stated): the figures for the IC50 in data set [1] and in data set [2] were 0.13 µM and 0.05 µM, respectively.
Consider `O=C(Cc1ccccc1CO)NC1CCCCC1`, for which the IC50 in data set [1] and in data set [2] was over 100 µM in each case.
In the case of `CCCCCOC(=O)CCCNC(=O)NC12CC3CC(CC(C3)C1)C2`, in data set [3], the log partition coefficient (logP) is 2.77. For the same compound, in data set [4], the solubility was determined as 1.44 µg/mL (≈ 4.11 µM).
In the case of `CCCCCOC(=O)CCCNC(=O)Oc1cccc(Cl)c1`, the IC50 in data set [1] and in data set [2] was over 100 µM throughout.
As for `CCCCCOC(=O)CCCNC(=O)CC12CC3CC(CC(C3)C1)C2`, the logP in data set [3] (read-out: logP) worked out at 3.66. Further, the solubility in data set [4] was determined as 17.4 µg/mL (≈ 49.8 µM).
In data set [1], `CCCCCCCCCCNC(=O)NC12CC3CC(CC(C3)C1)C2` displayed an IC50 of 0.11 µM. In data set [3] (read-out: logP), the logP was found to be 4.76. Moreover, in data set [4], the solubility was found to be 0.5 µg/mL (≈ 1.49 µM).

The IC50 is the concentration needed to halve the response being measured. Usually logP stands for the decadic logarithm of the partition coefficient of the neutral form, usually between octanol and water.
